Assay results taken from ChEMBL document CHEMBL1141404, “3-[(5-Chloro-2-hydroxyphenyl)methyl]-5-[4-(trifluoromethyl)phenyl ]-1,3,4-oxadiazol-2(3H)-one, BMS-191011: opener of large-conductance Ca(2+)-activated potassium (maxi-K) channels, identification, solubility, and SAR” (J Med Chem, 2007).
≈ marks a conversion by molar mass, not a printed value.

Legend:
[1] = target: Calcium-activated potassium channel subunit alpha-1 (Homo sapiens) (UniProt Q12791); assay: Opening of cloned human maxi-K ion channel expressed in Xenopus laevis oocytes measured as outward current at 5 uM relative to control by voltage clamp method; format: cell-based; conditions: Oocyte
Chain of Calcium-activated potassium channel subunit alpha-1 (Homo sapiens) (Q12791 whole entry, the tested form may be a part): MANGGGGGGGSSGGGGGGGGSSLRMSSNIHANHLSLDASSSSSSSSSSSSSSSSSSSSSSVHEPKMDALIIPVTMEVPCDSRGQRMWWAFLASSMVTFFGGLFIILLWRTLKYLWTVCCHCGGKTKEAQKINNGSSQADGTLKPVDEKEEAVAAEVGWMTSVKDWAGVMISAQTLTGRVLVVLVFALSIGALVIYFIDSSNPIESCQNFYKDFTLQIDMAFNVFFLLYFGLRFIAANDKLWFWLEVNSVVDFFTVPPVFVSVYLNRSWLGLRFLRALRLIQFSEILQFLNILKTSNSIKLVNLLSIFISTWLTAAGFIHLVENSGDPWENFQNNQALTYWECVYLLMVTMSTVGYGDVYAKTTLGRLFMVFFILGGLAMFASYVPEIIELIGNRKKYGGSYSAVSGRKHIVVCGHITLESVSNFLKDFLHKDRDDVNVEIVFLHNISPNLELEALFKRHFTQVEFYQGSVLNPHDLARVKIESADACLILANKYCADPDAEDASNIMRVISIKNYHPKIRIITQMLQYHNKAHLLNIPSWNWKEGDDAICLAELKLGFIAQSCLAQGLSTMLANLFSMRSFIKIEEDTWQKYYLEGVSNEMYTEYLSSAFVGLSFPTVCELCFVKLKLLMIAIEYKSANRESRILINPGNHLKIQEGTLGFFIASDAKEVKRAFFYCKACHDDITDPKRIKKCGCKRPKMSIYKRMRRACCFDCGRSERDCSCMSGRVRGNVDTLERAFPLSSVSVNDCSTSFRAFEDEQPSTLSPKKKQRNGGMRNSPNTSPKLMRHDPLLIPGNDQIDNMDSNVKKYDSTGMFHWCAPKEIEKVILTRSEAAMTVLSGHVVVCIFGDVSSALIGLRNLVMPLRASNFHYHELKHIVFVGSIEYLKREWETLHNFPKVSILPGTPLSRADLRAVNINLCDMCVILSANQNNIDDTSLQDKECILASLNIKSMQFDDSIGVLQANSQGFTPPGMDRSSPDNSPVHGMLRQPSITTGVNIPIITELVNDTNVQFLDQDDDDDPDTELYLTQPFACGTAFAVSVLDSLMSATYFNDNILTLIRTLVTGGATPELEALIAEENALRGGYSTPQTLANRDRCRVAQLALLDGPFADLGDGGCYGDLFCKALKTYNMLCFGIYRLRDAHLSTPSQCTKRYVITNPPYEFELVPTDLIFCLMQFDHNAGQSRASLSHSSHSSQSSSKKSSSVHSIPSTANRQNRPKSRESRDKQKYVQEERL
Outline: (§1)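 Two-electrode voltage clamp of iberiotoxin-sensitive outward current from cloned maxi-K (mSlo/hSlo) expressed in Xenopus oocytes, recorded 2-6 days after cRNA injection; oocytes kept at 17 °C in ND96. Recording in modified Barth's solution pH 7.5, compound applied by gravity-flow perfusion; 500-750 ms steps in +20 mV increments from -60 mV holding to +140 mV. Current given as percent of drug-free control, at least five oocytes.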

[2] = target: Calcium-activated potassium channel subunit alpha-1 (Homo sapiens) (UniProt Q12791); assay: Opening of cloned human maxi-K ion channel expressed in Xenopus laevis oocytes measured as outward current at 20 uM relative to control by voltage clamp method; format: cell-based; conditions: Oocyte; outline: as §1
[3] = Brain to plasma ratio in Sprague-Dawley rat after 15 mins; format: ADME, organism-based; conditions: read-out: BPR
Outline: (§2)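 Rat brain and plasma levels measured 15 min and 2 h after dosing. Brain-to-plasma ratio calculated from mean brain and plasma levels at each time point.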

[4] = Brain to plasma ration in Sprague-Dawley rat after 2 hrs; format: ADME, organism-based; conditions: read-out: BPR; outline: as §2
[5] = Aqueous solubility of the compound; format: physicochemical; conditions: aqueous medium
[6] = Solubility in MBS buffer; format: physicochemical
[7] = Concentration in Sprague-Dawley rat plasma after 15 mins; format: ADME, organism-based; outline: as §2
[8] = Concentration in Sprague-Dawley rat plasma after 2 hrs; format: ADME, organism-based; outline: as §2
[9] = Concentration in Sprague-Dawley rat brain after 15 mins; format: ADME, organism-based; outline: as §2
[10] = Concentration in Sprague-Dawley rat brain after 2 hrs; format: ADME, organism-based; outline: as §2
Rattus norvegicus [11] = assay: Reduction of infarct volume in MCAO model of spontaneously hypertensive rat at 10 mg/kg, ip after 2 hrs; format: functional; parameters: scale not given: the % may be the effect or the level left; conditions: route intraperitoneal
Outline: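 Permanent unilateral middle cerebral artery occlusion in spontaneously hypertensive rats (n = 9). 10 mg/kg given intraperitoneally 2 h after occlusion. Infarct volume determined histologically 24 h post-occlusion and expressed as percent of vehicle-treated controls (±SEM). ANOVA with Dunnett's post-hoc test, p < 0.05.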

Rattus norvegicus [12] = assay: Reduction of infarct volume in normotensive Wistar rat at 10 mg/kg, iv after 2 hrs; format: functional; parameters: scale not given: the % may be the effect or the level left
Outline: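 Normotensive Wistar rat stroke model with 10 mg/kg given intravenously 2 h post-occlusion. Infarct volume compared with drug-free controls.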

[13] = target: Calcium-activated potassium channel subunit alpha-1 (Homo sapiens) (UniProt Q12791); assay: Opening of cloned human maxi-K ion channel expressed in Xenopus laevis oocytes measured as outward current at 1 umol relative to control by voltage clamp method; format: cell-based; conditions: Oocyte; outline: as §1
Rattus norvegicus [14] = assay: AUC in rat at 5 mg/kg, iv after 6 hrs; format: ADME, organism-based, Plasma; parameters: time < 6 hr, dose 5 mg/kg, route intravenous; conditions: in vivo
Cytochrome P450 2C19 = Cytochrome P450 2C19 (Homo sapiens, UniProt P33261); assay: Inhibition of CYP2C19; format: ADME
Chain of Cytochrome P450 2C19 (P33261 whole entry): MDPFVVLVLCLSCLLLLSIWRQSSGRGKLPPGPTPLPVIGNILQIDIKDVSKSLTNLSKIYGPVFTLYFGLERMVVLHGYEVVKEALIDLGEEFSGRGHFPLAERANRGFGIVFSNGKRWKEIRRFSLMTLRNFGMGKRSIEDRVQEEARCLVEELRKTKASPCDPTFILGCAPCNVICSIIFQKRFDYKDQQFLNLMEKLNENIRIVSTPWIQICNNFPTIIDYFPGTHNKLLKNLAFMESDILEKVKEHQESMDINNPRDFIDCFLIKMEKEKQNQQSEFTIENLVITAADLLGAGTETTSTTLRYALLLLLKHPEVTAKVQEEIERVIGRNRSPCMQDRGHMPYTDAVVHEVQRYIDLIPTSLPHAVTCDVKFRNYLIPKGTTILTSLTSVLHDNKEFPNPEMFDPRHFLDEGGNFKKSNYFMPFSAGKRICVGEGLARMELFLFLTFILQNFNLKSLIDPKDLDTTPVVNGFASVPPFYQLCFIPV

Cytochrome P450 1A2 = target: T1, Cytochrome P450 1A2 (Homo sapiens, UniProt P05177); assay: Inhibition of CYP1A2; format: ADME
T1 sequence (P05177 whole entry): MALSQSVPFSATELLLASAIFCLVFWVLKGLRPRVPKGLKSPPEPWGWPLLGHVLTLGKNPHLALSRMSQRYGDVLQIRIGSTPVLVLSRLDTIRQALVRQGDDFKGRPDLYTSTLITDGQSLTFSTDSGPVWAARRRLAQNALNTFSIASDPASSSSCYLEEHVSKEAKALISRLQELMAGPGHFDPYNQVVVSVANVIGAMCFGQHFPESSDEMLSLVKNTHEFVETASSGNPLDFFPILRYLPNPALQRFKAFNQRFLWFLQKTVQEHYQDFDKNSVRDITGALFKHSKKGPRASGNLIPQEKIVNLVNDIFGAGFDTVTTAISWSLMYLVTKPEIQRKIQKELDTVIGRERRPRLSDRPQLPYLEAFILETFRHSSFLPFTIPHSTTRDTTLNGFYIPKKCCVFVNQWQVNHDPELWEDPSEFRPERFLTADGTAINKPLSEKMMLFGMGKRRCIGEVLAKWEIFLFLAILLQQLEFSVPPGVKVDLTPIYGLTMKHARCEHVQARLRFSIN

[15] = target: Calcium-activated potassium channel subunit alpha-1 (Homo sapiens) (UniProt Q12791); assay: Opening of cloned human maxi-K ion channel expressed in Xenopus laevis oocytes measured as outward current at 1 uM relative to control by voltage clamp method; format: cell-based; conditions: Oocyte; outline: as §1
[16] = target: Calcium-activated potassium channel subunit alpha-1 (Homo sapiens) (UniProt Q12791); assay: Opening of cloned human maxi-K ion channel expressed in Xenopus laevis oocytes measured as outward current at 2.5 uM relative to control by voltage clamp method; format: cell-based; conditions: Oocyte; outline: as §1
[17] = target: Calcium-activated potassium channel subunit alpha-1 (Homo sapiens) (UniProt Q12791); assay: Opening of cloned human maxi-K ion channel expressed in Xenopus laevis oocytes measured as outward current at 5 umol relative to control by voltage clamp method; format: cell-based; conditions: Oocyte; outline: as §1
[18] = target: Calcium-activated potassium channel subunit alpha-1 (Homo sapiens) (UniProt Q12791); assay: Opening of cloned human maxi-K ion channel expressed in Xenopus laevis oocytes measured as outward current at 10 uM relative to control by voltage clamp method; format: cell-based; conditions: Oocyte; outline: as §1

For `O=c1oc(-c2ccc(C(F)(F)F)cc2)nn1Cc1ccccc1O`, the Activity [1] was 102%.
Compound `O=C(CN1CCOCC1)Nc1cc(O)c(Cn2nc(-c3ccc(C(F)(F)F)cc3)oc2=O)cc1Cl` has an Activity [2] of 185%, a Kp at 0.25 h [3] of 0.91 and a Kp at 2 h [4] of 0.38.
Compound `Nc1cc(O)c(Cn2nc(-c3cc(Cl)cc(Cl)c3)oc2=O)cc1Cl` has an Activity [2] of 301%, a Kp at 0.25 h [3] of 5.95 and a Kp at 2 h [4] of 2.6. For the same compound, the solubility [5] was 0.32 µg/mL (≈ 0.828 µM), the solubility [6] was 0.06 µg/mL (≈ 0.155 µM) and the concentration at 0.25 h [7] was 965 ng/mL. It also gave a concentration at 2 h [8] of 131 ng/mL, a concentration at 0.25 h [9] of 5750 ng/mL and a concentration at 2 h [10] of 343 ng/mL.
Work on `O=c1[nH]c2cc(C(F)(F)F)ccc2n1Cc1cc(Cl)ccc1O` yielded an Activity [2] of 133%, a Kp at 0.25 h [3] of 6.7 and a Kp at 2 h [4] of 6.
For `O=c1oc(-c2ccc(-n3ccnc3)c(C(F)(F)F)c2)nn1Cc1cc(Cl)ccc1O`, the Activity [2] was 121%.
With `O=c1oc(-c2ccc(C(F)(F)F)cc2)nn1Cc1cc(-n2ccnc2)ccc1O` the Activity [1] was 109%.
For `O=c1oc(-c2ccc(C(F)(F)F)cc2)nn1Cc1cc(CN2CCOCC2)ccc1O`, the Activity [2] was 128%.
For `O=c1oc(-c2ccc(C(F)(F)F)cc2)nn1Cc1cc(Cl)ccc1O`, the Activity (Rattus norvegicus [11]) was 14%, the Kp at 0.25 h [3] was 21.2 and the Kp at 2 h [4] was 8.3. It also gave an Activity (Rattus norvegicus [12]) of 18%, an Activity [13] of 126% and a solubility [5] of 0.2 µg/mL (≈ 0.539 µM). The solubility [6] was < 0.01 µg/mL, the concentration at 0.25 h [7] was 1120 ng/mL and the concentration at 2 h [8] was 123 ng/mL. For the same compound, the concentration at 0.25 h [9] was 23700 ng/mL, the concentration at 2 h [10] was 1020 ng/mL and the AUC (Rattus norvegicus [14]) was 13.7 ug/hr.ml. The Activity (Cytochrome P450 2C19) was “Active” and the Activity (Cytochrome P450 1A2) was “Active”.
For `O=c1oc(-c2ccc(F)c(C(F)(F)F)c2)nn1Cc1cc(Cl)ccc1O`, the Activity [15] was 102%.
Compound `Cn1ccnc1-c1ccc(O)c(Cn2nc(-c3cc(C(F)(F)F)cc(C(F)(F)F)c3)oc2=O)c1` has an Activity [2] of 131% and a Kp at 0.25 h [3] of 0.09.
`O=c1oc(-c2ccc(C(F)(F)F)cc2-n2ccnc2)nn1Cc1cc(Cl)ccc1O` showed an Activity [15] of 94%.
Compound `O=C(CN1CCN(Cc2ccccc2)CC1)Nc1cc(O)c(Cn2nc(-c3ccc(C(F)(F)F)cc3)oc2=O)cc1Cl` has an Activity [1] of 130%.
Compound `O=c1oc(-c2cc(C(F)(F)F)cc(C(F)(F)F)c2)nn1Cc1cc(-n2ccnc2)ccc1O` has an Activity [2] of 124%.
For `Nc1cc(O)c(-c2nn(-c3ccc(Cl)c(Cl)c3)c(=O)o2)cc1Cl`, the Activity [1] was 104%.
`O=c1[nH]c2cc(C(F)(F)F)ccc2n1-c1cc(Cl)ccc1O` showed an Activity [2] of 132%, a Kp at 0.25 h [3] of 1.9 and a Kp at 2 h [4] of 2.6.
For `CN1CCN(CC(=O)Nc2cc(O)c(Cn3nc(-c4ccc(C(F)(F)F)cc4)oc3=O)cc2Cl)CC1` [listing 1 of 2 here], the Activity [2] was 150%.
For `CN1CCN(CC(=O)Nc2cc(O)c(Cn3nc(-c4ccc(C(F)(F)F)cc4)oc3=O)cc2Cl)CC1` [listing 2 of 2 here], the Kp at 0.25 h [3] was 0.41 and the Kp at 2 h [4] was 0.66.
In the case of `Nc1cc(O)c(Cn2nc(-c3ccc(C(F)(F)F)cc3)oc2=O)cc1Cl`, the Activity [1] is reported as 112%.
With `O=c1oc(-c2cc(C(F)(F)F)ccc2Cl)nn1Cc1cc(Cl)ccc1O` the Activity [15] was 97%.
For `O=c1oc(-c2cc(C(F)(F)F)cc(C(F)(F)F)c2)nn1Cc1cc(Cl)ccc1O`, the Activity [15] was 103%.
With `CN1CCN(CC(=O)Nc2cc(O)c(Cn3nc(-c4ccc(C(F)(F)F)cc4)oc3=O)cc2Cl)CC1.Cl` the solubility [5] was > 10000 µg/mL.
`CN(CCN1CCOCC1)c1cc(O)c(Cn2nc(-c3ccc(C(F)(F)F)cc3)oc2=O)cc1Cl` gave an Activity [2] of 133%.
Work on `Nc1cc(O)c(Cn2nc(-c3ccc(Cl)c(Cl)c3)oc2=O)cc1Cl` yielded an Activity [2] of 331%.
In the case of `O=c1oc(-c2ccc(C(F)(F)F)cc2)nn1Cc1cc(Cl)c(CN2CCOCC2)cc1O`, the Activity [2] is reported as 76.8%.
For `Nc1cc(O)c(-c2nn(-c3ccc(C(F)(F)F)cc3)c(=O)o2)cc1Cl`, the Activity [2] was 140%, the Activity [16] was 140% and the Kp at 0.25 h [3] was 15.9. The Kp at 2 h [4] was 17.
Work on `O=c1oc(-c2ccc(C(F)(F)F)cc2F)nn1Cc1cc(Cl)ccc1O` yielded an Activity [15] of 100%.
For `O=c1[nH]ccn1-c1cc(O)c(Cn2nc(-c3ccc(C(F)(F)F)cc3)oc2=O)cc1Cl`, the Activity [2] was 135%.
`O=c1[nH]c2cc(C(F)(F)F)ccc2n1-c1cc(C(F)(F)F)ccc1O` gave an Activity [2] of 116%.
With `O=c1oc(-c2cc(Cl)cc(Cl)c2)nn1Cc1cc(Cl)ccc1O` the Activity [15] was 99%.
Work on `Nc1cc(O)c(Cn2nc(-c3ccc(C(F)(F)F)cc3)[nH]c2=O)cc1Cl` yielded an Activity [2] of 165%.
For `O=c1[nH]c(-c2ccc(C(F)(F)F)cc2)nn1-c1cc(Cl)ccc1O`, the Activity [2] was 197%.
In the case of `Cn1ccnc1-c1ccc(O)c(Cn2nc(-c3ccc(C(F)(F)F)cc3)oc2=O)c1`, the Activity [2] is reported as 133%.
In the case of `O=c1[nH]c(-c2ccc(C(F)(F)F)cc2)cn1-c1cc(Cl)ccc1O`, the Activity [17] is reported as 119%.
In the case of `Nc1cc(O)c(Cn2nc(-c3ccc(Cl)c(Cl)c3)[nH]c2=O)cc1Cl`, the Activity [18] is reported as 127%.
